According to ChEMBL document CHEMBL4431329, “Peripherally Selective Cannabinoid 1 Receptor (CB1R) Agonists for the Treatment of Neuropathic Pain” (J Med Chem, 2016):
pEC50, pKi: −log10 of the molar value. The source made the active and inactive calls.

What was measured:
Cannabinoid receptor 1 [1] = target: T1, Cannabinoid receptor 1 (Homo sapiens, UniProt P21554); assay: Displacement of [3H]-CP55940 from human CB1 receptor
Outline: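 Radioligand displacement used [3H]-CP55940 as tracer in heterologous competition binding. Unlabeled reference ligands defined nonspecific binding. Ki was calculated by Cheng–Prusoff.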

[2] = Metabolic stability in Sprague-Dawley rat liver S9 fraction assessed as compound remaining at 10 uM measured at 1 hr by LC/MS analysis; assay type: ADME, subcellular; details: s9, 1 h
Outline: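 Compound (10 μM final, from 1 mM ethanol stock) was incubated at 37 °C in male Sprague–Dawley rat liver S9 (1 mg protein/mL). The mix held an NADPH-regenerating system (1 mM NADP, 5 mM glucose 6-phosphate, 1 U/mL G6PDH) in 50 mM KPO4 pH 7.4 with 3 mM MgCl2, preincubated 5 min. Samples at 0–120 min were methanol-extracted and analysed by LC/MS.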

[3] = Metabolic stability in Sprague-Dawley rat plasma assessed as compound remaining at 10 uM measured at 1 hr by LC/MS analysis; assay type: ADME, cell-free
Outline: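 Compound (10 μM final, from 1 mM ethanol stock) was incubated in male Sprague–Dawley rat plasma at 37 °C. Aliquots taken at 0, 30 and 60 min were extracted with 3 volumes methanol and centrifuged. Supernatants were analysed by LC/MS.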

[4] = AUC in naive Sprague-Dawley rat at 0.3 mg/kg, ip by LC/MS/MS analysis; assay type: ADME, organism-based; details: in vivo
Outline: (§1)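 Male Sprague–Dawley rats given a single ip injection (drug in 50/50 DMSO:Cremophor EL, diluted in sterile saline, 1.5 mL/kg). Tail-vein blood (~110 μL) drawn at intervals after brief restraint, centrifuged, plasma stored −20 °C. Quantified by LC-MS/MS against standard curves prepared in samples from untreated animals; n = 3 rats.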

Cannabinoid receptor 1 [5] = target: T1, Cannabinoid receptor 1; assay: Agonist activity at human CB1R expressed in CHO cells by Ca2+ flux assay; assay type: functional, cell-based
Outline: (§2)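 CHO cells stably co-expressing human CB1 or CB2 with Gαq16 were seeded at 40000/well and grown 24 h at 37 °C. They were loaded 1 h at 37 °C with Fluo-4 AM (2 μM final) in HBSS/20 mM HEPES/1% BSA/probenecid. Agonist was added after ~17 s baseline, and fluorescence (ex 488/em 525) was read each 1 s for 60 s. Runs were done 3–6 times; mean ± SEM.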

Cannabinoid receptor 2 = Cannabinoid receptor 2 (Homo sapiens, UniProt P34972); assay: Agonist activity at human CB2R expressed in CHO cells by Ca2+ flux assay; assay type: functional, cell-based; outline: as §2
Sequence of Cannabinoid receptor 2 (P34972 whole entry): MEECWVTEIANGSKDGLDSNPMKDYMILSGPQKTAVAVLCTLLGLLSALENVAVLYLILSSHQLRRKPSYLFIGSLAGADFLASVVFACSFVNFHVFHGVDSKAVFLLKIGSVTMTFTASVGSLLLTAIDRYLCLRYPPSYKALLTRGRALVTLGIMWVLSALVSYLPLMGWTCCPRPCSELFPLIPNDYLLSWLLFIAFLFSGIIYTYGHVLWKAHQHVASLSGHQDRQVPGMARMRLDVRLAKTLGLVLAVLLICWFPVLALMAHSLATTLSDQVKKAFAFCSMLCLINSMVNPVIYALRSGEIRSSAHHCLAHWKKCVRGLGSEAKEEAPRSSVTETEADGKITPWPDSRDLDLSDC

Rattus norvegicus [6] = assay: Antiallodynic activity in SNE-induced mechanical allodynia naive Sprague-Dawley rat model assessed as reversible […] in hindpaw ipsilateral withdrawal threshold at 0.3 mg/kg, ip preincubated for 3 hrs followed by SNE addition; assay type: functional, organism-based
Outline: (§3)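 Male Sprague–Dawley rats received unilateral sciatic nerve entrapment. Testing began 8 days post-surgery at 3-day intervals, dosed ip in DMSO/Cremophor EL/saline. Hindpaw withdrawal threshold (g) was read with a digital von Frey meter, 4 readings per paw at 30 s spacing, averaged. Reads were taken 1 h before and 3, 6, 24 and 48 h after dosing; n = 8; blinded; one-way RM ANOVA.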

[7] = Half life in naive Sprague-Dawley rat at 0.3 mg/kg, ip by LC/MS/MS analysis; assay type: ADME, organism-based; details: in vivo; outline: as §1
Rattus norvegicus [8] = assay: Antiallodynic activity in SNE-induced mechanical allodynia naive Sprague-Dawley rat model assessed as […] in hindpaw ipsilateral withdrawal threshold at 0.6 mg/kg, ip preincubated for 3 hrs followed by SNE addition in presence of tert-Butyl-4-[5-(4-Chlorophenyl)-1-(2,4-dichlorophenyl)-4- methyl-1H-pyrazole-3-amido]piperidine-1-carboxylate; assay type: functional, organism-based
Outline: (§4)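 SNE rats were given the test agonist ip alone, or 30 min after pretreatment with a selective CB1R or CB2R antagonist, with sessions at 3-day intervals. Ipsilateral hindpaw withdrawal threshold was measured by digital von Frey (4 readings per paw averaged). Tests were blinded.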

Rattus norvegicus [9] = assay: Increase in SNE-induced hindpaw contralateral withdrawal threshold in naive Sprague-Dawley rat at 0.3 mg/kg, ip incubated for 3 hrs followed by SNE addition; assay type: organism-based; details: in vivo; outline: as §3
[10] = Toxicity in naive Sprague-Dawley rat assessed as motor incoordination at 10 mg/kg administered through oral gavage after 2 to 48 hrs by rotarod test; assay type: organism-based; details: in vivo
Outline: (§5)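 Rats were trained 72 h earlier (3 sessions, 24 h apart) to stay ≥180 s on an accelerating rotarod (4–40 rev over 5 min). Time on rod was recorded to a 3 min cutoff, 1 h pre-dose and 2, 6, 24 and 48 h after ip or oral gavage dosing. Values are peak effect minus vehicle; n = 6–8; blinded.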

[11] = Cmax in naive naive Sprague-Dawley rat at 0.3 mg/kg, ip by LC/MS/MS analysis; assay type: ADME, organism-based; parameters: dose 0.3 mg/kg, route intraperitoneal; details: in vivo; outline: as §1
[12] = Toxicity in naive Sprague-Dawley rat assessed as immobility at 0.3 mg/kg, ip after 2 to 48 hrs by catalepsy ring test; assay type: organism-based; details: in vivo
Outline: (§6)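 In the ring immobility test, forepaws were placed on a 12 cm horizontal ring with hindpaws just touching the bench. Time to move off was recorded, 100 s cutoff. Testing was pre-dose and 2, 6, 24 and 48 h after ip or oral gavage dosing. Values are peak effect minus vehicle; n = 6–8; blinded.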

[13] = Toxicity in naive Sprague-Dawley rat assessed as hypothermia at 10 mg/kg administered through oral gavage after 2 to 48 hrs by core temperature test; assay type: organism-based; details: in vivo
Outline: (§7)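 Naïve rats were acclimated to a restrainer (two 5-min sessions 20 min apart). Core temperature was taken before and 2, 6, 24 and 48 h after ip (DMSO/Cremophor EL/saline) or oral gavage (DMSO in 20% condensed milk) dosing. Dose-response points are mean peak effect minus vehicle; n = 6–8 rats; blinded.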

Rattus norvegicus [14] = assay: Analgesic activity in naive Sprague-Dawley rat assessed as increase in tail flick latency at 0.3 mg/kg, ip up to 48 hrs by tail-flick assay; assay type: functional, organism-based
Outline: (§8)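 Naïve male Sprague–Dawley rats were dosed ip (DMSO/Cremophor EL/saline) or by gavage (DMSO in 20% condensed milk). Radiant heat was aimed 3 cm from the tail tip and latency timed by photocell. Baseline was set to ~5–7 s with a 25 s cutoff. Testing ran 1 h pre-dose and up to 48 h after. Peak effect was taken minus vehicle; n = 6–8; blinded.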

[15] = Toxicity in naive Sprague-Dawley rat assessed as immobility at 10 mg/kg administered through oral gavage after 2 to 48 hrs by catalepsy ring test; assay type: organism-based; details: in vivo; outline: as §6
Rattus norvegicus [16] = assay: Antiallodynic activity in SNE-induced mechanical allodynia naive Sprague-Dawley rat model assessed as decrease in hindpaw ipsilateral withdrawal threshold at 0.6 mg/kg, ip preincubated for 3 hrs followed by SNE addition in presence of SR144528; assay type: functional, organism-based; outline: as §4
[17] = Ratio of drug level in cerebrospinal fluid to plasma in naive Sprague-Dawley rat at 0.3 mg/kg, ip after 75 mins; assay type: ADME, organism-based, CSF/Plasma
Outline: (§9)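 Samples taken from 3 rats ~75 min after ip dosing. CSF (100–150 μL) was taken from the cisterna magna under isoflurane. Brain was removed after pentobarbital anesthesia and cold-saline intracardiac perfusion. Plasma came from tail-vein blood. Drug was measured by LC-MS/MS against standard curves made in untreated-animal matrix, and the ratio was taken to plasma.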

[18] = Toxicity in naive Sprague-Dawley rat assessed as motor incoordination at 0.3 mg/kg, ip after 2 to 48 hrs by rotarod test; assay type: organism-based; details: in vivo; outline: as §5
[19] = Toxicity in naive Sprague-Dawley rat assessed as hypothermia at 0.3 mg/kg, ip after 2 to 48 hrs by core temperature test; assay type: organism-based; details: in vivo; outline: as §7
Rattus norvegicus [20] = assay: Antiallodynic activity in SNE-induced mechanical allodynia naive Sprague-Dawley rat model assessed as decrease in hindpaw ipsilateral withdrawal threshold at 0.6 mg/kg, ip preincubated for 3 hrs followed by SNE addition in presence of rimonabant; assay type: functional, organism-based; outline: as §4
Rattus norvegicus [21] = assay: Antiallodynic activity in SNE-induced mechanical allodynia naive Sprague-Dawley rat model assessed as decrease in hindpaw ipsilateral withdrawal threshold at 0.6 mg/kg, ip preincubated for 3 hrs followed by SNE addition in presence of SR141716; assay type: functional, organism-based; outline: as §4
Rattus norvegicus [22] = assay: Antiallodynic activity in SNE-induced mechanical allodynia naive Sprague-Dawley rat model assessed as […] in hindpaw ipsilateral withdrawal threshold at 3 mg/kg, po preincubated for 3 hrs followed by SNE addition; assay type: functional, organism-based
Outline: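 SNE rats were dosed by oral gavage (drug in DMSO diluted in 20% sweetened condensed milk, 16 mL/kg). Ipsilateral/contralateral hindpaw withdrawal thresholds were measured by digital von Frey, 4 readings per paw averaged, before and at intervals after dosing. n = 8 rats; blinded; one-way RM ANOVA against predrug values.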

Rattus norvegicus [23] = assay: Analgesic activity in naive Sprague-Dawley rat assessed as tail flick latency at 0.1 to 10 mg/kg administered through oral gavage up to 48 hrs by tail-flick assay; assay type: functional, organism-based; outline: as §8
[24] = Ratio of drug level in brain to plasma in naive Sprague-Dawley rat at 0.3 mg/kg, ip after 75 mins; assay type: ADME, organism-based; details: read-out: BPR; outline: as §9
[25] = Efflux ratio of permeability in MDCK cells expressing mdr1 at 10 uM by mass spectroscopic analysis; assay type: ADME, cell-based, Canis lupus familiaris; details: dog
Outline: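 MDCK-mdr1 monolayers were grown 4 days on Transwell filters in DMEM/F12 with 10% FBS. Compound (10 μM) was added apically in HBSS with 25 mM D-glucose, HEPES pH 7.4, and incubated 1 h at 37 °C. Apical and basal samples were quantified by LC-MS/MS (MRM). Values are the average of 2–3 measurements.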

Cannabinoid receptor 1 [26] = target: Cannabinoid receptor 1 (Rattus norvegicus, UniProt P20272); assay: Displacement of [3H]-CP55940 from rat CB1 receptor
Sequence of Cannabinoid receptor 1 (Rattus norvegicus, UniProt P20272) (P20272 whole entry): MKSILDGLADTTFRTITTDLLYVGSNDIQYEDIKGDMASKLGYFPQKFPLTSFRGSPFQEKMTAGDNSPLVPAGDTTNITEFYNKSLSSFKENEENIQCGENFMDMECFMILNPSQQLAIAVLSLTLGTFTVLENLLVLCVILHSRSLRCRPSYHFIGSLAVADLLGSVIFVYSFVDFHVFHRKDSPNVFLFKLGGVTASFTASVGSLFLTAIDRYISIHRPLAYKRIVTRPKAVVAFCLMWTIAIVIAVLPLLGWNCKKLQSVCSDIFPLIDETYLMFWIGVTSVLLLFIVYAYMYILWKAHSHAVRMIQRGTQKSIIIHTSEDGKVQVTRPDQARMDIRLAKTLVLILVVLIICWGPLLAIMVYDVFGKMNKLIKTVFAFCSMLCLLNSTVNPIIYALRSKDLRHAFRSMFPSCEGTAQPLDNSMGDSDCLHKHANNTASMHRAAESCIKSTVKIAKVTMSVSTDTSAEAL

T1 sequence (P21554 whole entry): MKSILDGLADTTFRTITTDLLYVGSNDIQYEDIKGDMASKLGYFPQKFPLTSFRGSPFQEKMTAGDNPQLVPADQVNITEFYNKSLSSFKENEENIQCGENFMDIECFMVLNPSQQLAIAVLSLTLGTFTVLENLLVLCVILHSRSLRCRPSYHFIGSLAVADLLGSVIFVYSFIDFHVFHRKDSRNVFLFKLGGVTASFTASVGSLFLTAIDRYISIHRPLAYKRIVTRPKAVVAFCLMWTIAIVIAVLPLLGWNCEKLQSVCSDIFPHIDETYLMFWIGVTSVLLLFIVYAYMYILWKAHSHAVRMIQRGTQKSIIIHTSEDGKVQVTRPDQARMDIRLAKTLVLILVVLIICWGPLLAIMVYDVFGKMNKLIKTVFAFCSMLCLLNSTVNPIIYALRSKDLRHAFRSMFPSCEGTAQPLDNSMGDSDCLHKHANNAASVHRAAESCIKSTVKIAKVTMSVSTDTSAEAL

Question: With `CCCCCCC1=C/C(=C\c2ccccc2)c2ccccc21` as the compound, how does the pKi (Cannabinoid receptor 1 [1]) read?
Answer: 5.36

Question: Which Stability [2] does the source give for `CCCCCn1cc(C(=O)c2cccc3ccccc23)c2ccc(F)cc21` here?
Answer: 30%

Question: What about the Stability [3] of the same compound?
Answer: 80%

Question: With `O=C(O)CCCn1cc(C(=O)c2cccc3ccccc23)c2ccccc21` as the compound, how does the pKi (Cannabinoid receptor 1 [1]) read?
Answer: < 5.00

Question: Which AUC [4] does the source give for `CCCc1ccc(/C=C2\C=C(CCN3CCOCC3)c3ccccc32)c2ccccc12` here?
Answer: 112 ng·h/mL

Question: What about the pEC50 (Cannabinoid receptor 1 [5]) of the same compound?
Answer: 6.74

Question: What about the Emax (Cannabinoid receptor 1 [5]) of the same compound?
Answer: 108%

Question: And the pEC50 (Cannabinoid receptor 2)?
Answer: 7.03

Question: And the Emax (Cannabinoid receptor 2)?
Answer: 69%

Question: What about the Activity (Rattus norvegicus [6]) of the same compound?
Answer: Active

Question: What about the Stability [2] of the same compound?
Answer: 37%

Question: And the half-life [7]?
Answer: 7.2 h

Question: What about the Activity (Rattus norvegicus [8]) of the same compound?
Answer: inactive

Question: What about the Activity (Rattus norvegicus [9]) of the same compound?
Answer: Toxic

Question: And the Activity [10]?
Answer: Non-Toxic

Question: And the Stability [3]?
Answer: 92%

Question: What about the Cmax [11] of the same compound?
Answer: 11.9 ng/mL

Question: What about the Activity [12] of the same compound?
Answer: Non-Toxic

Question: And the Activity [13]?
Answer: Non-Toxic

Question: And the Activity (Rattus norvegicus [14])?
Answer: Active

Question: What about the Activity [15] of the same compound?
Answer: Non-Toxic

Question: And the Activity (Rattus norvegicus [16])?
Answer: Active

Question: And the Kp at 1.25 h [17]?
Answer: 0.001

Question: What about the Activity [18] of the same compound?
Answer: Non-Toxic

Question: What about the Activity [19] of the same compound?
Answer: Non-Toxic

Question: What about the Activity (Rattus norvegicus [20]) of the same compound?
Answer: inactive

Question: And the Activity (Rattus norvegicus [21])?
Answer: inactive

Question: And the Activity (Rattus norvegicus [22])?
Answer: Active

Question: What about the Activity (Rattus norvegicus [23]) of the same compound?
Answer: Active

Question: And the Kp at 1.25 h [24]?
Answer: 0.182

Question: What does the source list for `C1=C(CCN2CCOCC2)c2ccccc2/C1=C/c1ccc2c3c(cccc13)CC2`?
Answer: pEC50 (Cannabinoid receptor 2): 6.23; Emax (Cannabinoid receptor 2): 20%; Ratio [25]: 0.0014

Question: With `C[N+]1(CCn2cc(C(=O)c3cccc4ccccc34)c3ccccc32)CCOCC1` as the compound, how does the pKi (Cannabinoid receptor 1 [1]) read?
Answer: < 5.00

Question: With `CCCCCn1cc(C(=O)c2cccc3ccccc23)c2cccc(F)c21` as the compound, how does the pEC50 (Cannabinoid receptor 1 [5]) read?
Answer: 6.98

Question: And the Emax (Cannabinoid receptor 1 [5])?
Answer: 79%

Question: And the Stability [2]?
Answer: 50%

Question: What about the Stability [3] of the same compound?
Answer: 97%

Question: With `COc1ccc(C(=O)c2c(C)n(CCN3CCOCC3)c3ccccc23)cc1` [PRAVADOLINE] as the compound, how does the pKi (Cannabinoid receptor 1 [26]) read?
Answer: 5.60

Question: With `CCCCCn1cc(C(=O)c2cccc3ccccc23)c2cc(F)ccc21` as the compound, how does the Stability [2] read?
Answer: 13%

Question: And the Stability [3]?
Answer: 99%

Question: With `CCCCCCC1=C/C(=C\c2cccc3ccccc23)c2ccccc21` as the compound, how does the pKi (Cannabinoid receptor 1 [1]) read?
Answer: 6.36
